ChEMBL document CHEMBL5696442, “Discovery of type II inhibitors of TGFβ-activated kinase 1 (TAK1) and mitogen-activated protein kinase kinase kinase kinase 2 (MAP4K2)” (J Med Chem, 2015)
Active and inactive are the calls of the source. The rule behind the calls is not given here.

Legend:
[1] = target: Tyrosine-protein kinase CSK (Homo sapiens, UniProt P41240); assay: Inhibition of CSK ACT labeling site harbouring VSDFGLTKEASSTQDTGKLPVK in human A-375 cells at 5 uM by KiNativ Profiling analysis relative to control; assay type: cell-based
[2] = target: Tyrosine-protein kinase Lyn (Homo sapiens, UniProt P07948); assay: Inhibition of LYN (unknown origin) at 10 uM by Ambit Kinomescan binding assay relative to control; values are per cent of control
[3] = target: Proto-oncogene tyrosine-protein kinase Src (Homo sapiens, UniProt P12931); assay: Inhibition of SRC ACT labeling site in human Huh-7 cells at 1 uM by KiNativ Profiling analysis relative to control; assay type: cell-based
[4] = target: Serine/threonine-protein kinase 32B (Homo sapiens) (UniProt Q9NY57); assay: Inhibition of YANK2 (unknown origin) at 10 uM by Ambit Kinomescan binding assay
[5] = target: Activin receptor type-2B (Homo sapiens) (UniProt Q13705); assay: Inhibition of ACVR2B (unknown origin) at 10 uM by Ambit Kinomescan binding assay
[6] = target: T1, Phosphatidylinositol 5-phosphate 4-kinase type-2 alpha (Homo sapiens) (UniProt P48426); assay: Inhibition of PIP4K2A ATP labeling site in human A-375 cells at 0.05 uM by KiNativ Profiling analysis relative to control; assay type: cell-based
T1 sequence (whole entry): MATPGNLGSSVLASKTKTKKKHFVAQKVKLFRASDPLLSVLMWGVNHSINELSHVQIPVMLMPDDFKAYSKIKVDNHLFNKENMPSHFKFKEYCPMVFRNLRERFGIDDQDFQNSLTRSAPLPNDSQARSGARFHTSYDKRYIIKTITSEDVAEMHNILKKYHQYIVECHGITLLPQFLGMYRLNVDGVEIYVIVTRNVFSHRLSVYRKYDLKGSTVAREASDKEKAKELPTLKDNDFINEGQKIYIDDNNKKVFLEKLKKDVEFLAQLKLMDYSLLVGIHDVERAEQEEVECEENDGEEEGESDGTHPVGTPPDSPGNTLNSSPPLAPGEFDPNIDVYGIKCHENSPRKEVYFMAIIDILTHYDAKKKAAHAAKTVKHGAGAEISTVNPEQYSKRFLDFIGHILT

[7] = target: Cyclin-dependent kinase 8 (Homo sapiens) (UniProt P49336); assay: Inhibition of CDK8 (unknown origin) at 10 uM by Ambit Kinomescan binding assay relative to control; values are per cent of control
[8] = target: Platelet-derived growth factor receptor beta (Homo sapiens) (UniProt P09619); assay: Inhibition of PDGFRB (unknown origin) at 10 uM by Ambit Kinomescan binding assay relative to control
[9] = target: cGMP-dependent protein kinase 2 (Homo sapiens) (UniProt Q13237); assay: Inhibition of PRKG2 (unknown origin) at 10 uM by Ambit Kinomescan binding assay
[10] = target: Mitogen-activated protein kinase 14 (Homo sapiens, UniProt Q16539); assay: Inhibition of p38 alpha Lys2 labeling site in human A-375 cells at 5 uM by KiNativ Profiling analysis relative to control; assay type: cell-based
[11] = target: Casein kinase I isoform delta (Homo sapiens) (UniProt P48730); assay: Inhibition of CK1delta Lys2 labeling site in human A-375 cells at 5 uM by KiNativ Profiling analysis relative to control; assay type: cell-based
[12] = tested on: Epidermal growth factor receptor (Homo sapiens), P00533 [G719S]; assay: Inhibition of EGFR G719S mutant (unknown origin) at 1 uM by Ambit Kinomescan binding assay relative to control
[13] = target: Ephrin type-A receptor 5 (Homo sapiens) (UniProt P54756); assay: Inhibition of EPHA5 (unknown origin) at 1 uM by Ambit Kinomescan binding assay relative to control
[14] = target: Homeodomain-interacting protein kinase 4 (Homo sapiens) (UniProt Q8NE63); assay: Inhibition of HIPK4 (unknown origin) at 1 uM by Ambit Kinomescan binding assay relative to control; values are per cent of control
[15] = target: Mitogen-activated protein kinase kinase kinase 9 (Homo sapiens) (UniProt P80192); assay: Inhibition of MLK1 (unknown origin) at 1 uM by Ambit Kinomescan binding assay relative to control; values are per cent of control
[16] = target: Serine/threonine-protein kinase PAK 1 (Homo sapiens) (UniProt Q13153); assay: Inhibition of PAK1 (unknown origin) at 1 uM by Ambit Kinomescan binding assay relative to control; values are per cent of control
[17] = tested on: Receptor-type tyrosine-protein kinase FLT3 (Homo sapiens), P36888 [UNDEFINED MUTATION]; assay: Inhibition of FLT3 ITD mutant (unknown origin) at 1 uM by Ambit Kinomescan binding assay relative to control; values are per cent of control
[18] = target: Microtubule-associated serine/threonine-protein kinase 4 (Homo sapiens) (UniProt O15021); assay: Inhibition of MAST4 Lys2 labeling site in human A-375 cells at 5 uM by KiNativ Profiling analysis relative to control; assay type: cell-based
Summary of the method: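 Live A375 melanoma cells were treated with compound at 5 or 0.5 μM, then lysed. Lysates were labeled with a lysine-reactive ATP or ADP-biotin probe. Read-out was the compound's protection of kinase labeling sites from probe labeling (KiNativ).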

[19] = target: Tyrosine-protein kinase ABL1 (Homo sapiens, UniProt P00519); assay: Inhibition of phosphorylated ABL1 (unknown origin) at 1 uM by Ambit Kinomescan binding assay relative to control; values are per cent of control
[20] = target: T1, Phosphatidylinositol 5-phosphate 4-kinase type-2 alpha (Homo sapiens); assay: Inhibition of PIP4K2A ATP labeling site harbouring AKELPTLKDNDFINEGQK in human Huh-7 cells at 1 uM by KiNativ Profiling analysis relative to control; assay type: cell-based
[21] = target: RAF proto-oncogene serine/threonine-protein kinase (Homo sapiens, UniProt P04049); assay: Inhibition of RAF1 Lys2 labeling site in human Huh-7 cells at 1 uM by KiNativ Profiling analysis relative to control; assay type: cell-based
[22] = target: 5'-AMP-activated protein kinase catalytic subunit alpha-1 (Homo sapiens) (UniProt Q13131); assay: Inhibition of AMPKa1 Lys1 labeling site in human Huh-7 cell lysate at 1 uM by KiNativ Profiling analysis relative to control; assay type: subcellular
[23] = target: Serine/threonine-protein kinase WNK2 (Homo sapiens) (UniProt Q9Y3S1); assay: Inhibition of Wnk2 ACT labeling site in human Huh-7 cells at 1 uM by KiNativ Profiling analysis relative to control; assay type: cell-based
Chain of Serine/threonine-protein kinase WNK2 (Homo sapiens) (Q9Y3S1 whole entry): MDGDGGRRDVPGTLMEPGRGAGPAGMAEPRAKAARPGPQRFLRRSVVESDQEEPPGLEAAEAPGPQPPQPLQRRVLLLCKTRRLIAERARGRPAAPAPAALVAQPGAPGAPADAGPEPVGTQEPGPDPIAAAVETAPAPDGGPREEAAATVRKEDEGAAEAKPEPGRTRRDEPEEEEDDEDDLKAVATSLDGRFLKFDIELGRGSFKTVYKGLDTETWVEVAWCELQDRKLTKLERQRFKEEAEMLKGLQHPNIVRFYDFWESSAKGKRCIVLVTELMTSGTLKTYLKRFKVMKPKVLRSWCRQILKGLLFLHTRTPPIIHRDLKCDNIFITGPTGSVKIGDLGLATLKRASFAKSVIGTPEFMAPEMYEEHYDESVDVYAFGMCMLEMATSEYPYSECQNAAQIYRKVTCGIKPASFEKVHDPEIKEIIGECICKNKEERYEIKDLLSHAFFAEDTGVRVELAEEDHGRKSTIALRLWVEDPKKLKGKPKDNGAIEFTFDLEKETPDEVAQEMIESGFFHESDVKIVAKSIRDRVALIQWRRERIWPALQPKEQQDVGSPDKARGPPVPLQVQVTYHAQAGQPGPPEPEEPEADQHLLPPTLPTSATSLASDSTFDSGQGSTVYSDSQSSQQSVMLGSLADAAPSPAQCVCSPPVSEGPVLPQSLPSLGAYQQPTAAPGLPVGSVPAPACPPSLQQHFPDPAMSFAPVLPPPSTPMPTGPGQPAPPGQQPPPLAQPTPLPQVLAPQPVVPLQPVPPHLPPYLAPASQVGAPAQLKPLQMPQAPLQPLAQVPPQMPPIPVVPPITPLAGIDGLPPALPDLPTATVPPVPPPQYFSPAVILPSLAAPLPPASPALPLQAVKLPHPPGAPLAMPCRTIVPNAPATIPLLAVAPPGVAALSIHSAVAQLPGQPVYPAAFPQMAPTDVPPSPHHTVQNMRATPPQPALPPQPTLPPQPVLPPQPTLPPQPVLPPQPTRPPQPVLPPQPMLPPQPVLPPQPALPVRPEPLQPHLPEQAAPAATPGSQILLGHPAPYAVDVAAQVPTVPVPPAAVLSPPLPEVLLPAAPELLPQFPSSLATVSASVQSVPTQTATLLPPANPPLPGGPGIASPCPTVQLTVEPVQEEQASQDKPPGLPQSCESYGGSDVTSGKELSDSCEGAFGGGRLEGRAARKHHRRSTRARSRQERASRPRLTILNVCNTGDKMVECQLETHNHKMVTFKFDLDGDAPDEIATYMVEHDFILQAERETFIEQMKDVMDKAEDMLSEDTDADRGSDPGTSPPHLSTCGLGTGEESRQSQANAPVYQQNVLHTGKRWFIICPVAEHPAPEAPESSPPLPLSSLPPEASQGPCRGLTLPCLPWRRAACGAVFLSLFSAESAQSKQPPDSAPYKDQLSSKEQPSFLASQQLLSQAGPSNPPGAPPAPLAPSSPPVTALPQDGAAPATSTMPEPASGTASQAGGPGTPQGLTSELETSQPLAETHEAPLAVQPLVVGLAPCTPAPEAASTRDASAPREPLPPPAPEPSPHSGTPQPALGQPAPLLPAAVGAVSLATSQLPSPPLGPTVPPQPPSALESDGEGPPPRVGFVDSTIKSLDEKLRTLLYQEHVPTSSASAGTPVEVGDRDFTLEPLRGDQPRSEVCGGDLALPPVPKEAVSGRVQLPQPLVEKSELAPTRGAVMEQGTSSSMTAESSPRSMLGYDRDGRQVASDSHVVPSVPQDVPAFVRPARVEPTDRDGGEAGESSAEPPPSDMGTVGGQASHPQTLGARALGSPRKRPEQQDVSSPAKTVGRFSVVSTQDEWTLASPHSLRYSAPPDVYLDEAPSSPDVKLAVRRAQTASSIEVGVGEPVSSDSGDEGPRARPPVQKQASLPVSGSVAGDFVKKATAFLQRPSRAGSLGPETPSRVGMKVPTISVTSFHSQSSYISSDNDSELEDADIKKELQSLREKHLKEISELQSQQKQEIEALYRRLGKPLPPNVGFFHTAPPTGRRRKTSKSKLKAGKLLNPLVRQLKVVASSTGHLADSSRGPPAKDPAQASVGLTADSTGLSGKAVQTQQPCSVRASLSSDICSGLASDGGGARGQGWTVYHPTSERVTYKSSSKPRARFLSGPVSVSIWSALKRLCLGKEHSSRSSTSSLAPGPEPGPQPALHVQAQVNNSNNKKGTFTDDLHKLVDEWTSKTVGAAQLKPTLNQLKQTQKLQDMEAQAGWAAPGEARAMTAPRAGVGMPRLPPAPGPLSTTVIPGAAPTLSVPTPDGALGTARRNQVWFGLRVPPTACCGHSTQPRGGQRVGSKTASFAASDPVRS

Chain of Serine/threonine-protein kinase 32B (Homo sapiens) (Q9NY57 whole entry): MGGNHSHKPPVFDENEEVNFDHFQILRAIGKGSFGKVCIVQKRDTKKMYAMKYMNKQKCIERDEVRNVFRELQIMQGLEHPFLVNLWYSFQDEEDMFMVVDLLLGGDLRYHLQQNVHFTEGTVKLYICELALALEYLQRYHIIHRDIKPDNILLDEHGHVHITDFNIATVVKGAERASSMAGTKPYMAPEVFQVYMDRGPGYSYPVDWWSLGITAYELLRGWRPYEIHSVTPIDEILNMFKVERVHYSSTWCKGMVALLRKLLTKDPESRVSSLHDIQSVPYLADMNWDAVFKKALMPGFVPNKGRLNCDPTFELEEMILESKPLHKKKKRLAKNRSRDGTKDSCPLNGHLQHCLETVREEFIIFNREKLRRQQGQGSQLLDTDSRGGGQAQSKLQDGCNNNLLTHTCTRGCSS
Chain of RAF proto-oncogene serine/threonine-protein kinase (P04049 whole entry): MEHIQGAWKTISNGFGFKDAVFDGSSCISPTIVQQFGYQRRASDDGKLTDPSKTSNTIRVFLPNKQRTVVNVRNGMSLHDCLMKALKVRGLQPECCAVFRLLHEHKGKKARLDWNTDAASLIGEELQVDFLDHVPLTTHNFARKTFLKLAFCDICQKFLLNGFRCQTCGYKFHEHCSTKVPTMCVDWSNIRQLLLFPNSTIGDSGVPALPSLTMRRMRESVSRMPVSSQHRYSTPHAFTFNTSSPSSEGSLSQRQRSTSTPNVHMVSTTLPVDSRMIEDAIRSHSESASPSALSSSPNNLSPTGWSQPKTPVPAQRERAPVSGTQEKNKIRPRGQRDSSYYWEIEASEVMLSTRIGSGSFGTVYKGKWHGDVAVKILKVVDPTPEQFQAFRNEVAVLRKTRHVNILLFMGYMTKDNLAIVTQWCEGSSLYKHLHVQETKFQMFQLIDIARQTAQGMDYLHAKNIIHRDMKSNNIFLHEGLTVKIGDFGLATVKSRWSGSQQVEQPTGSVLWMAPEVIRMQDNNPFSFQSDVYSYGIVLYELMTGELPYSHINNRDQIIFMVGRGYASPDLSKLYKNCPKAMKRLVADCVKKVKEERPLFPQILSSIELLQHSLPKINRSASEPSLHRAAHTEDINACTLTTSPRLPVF
Chain of Mitogen-activated protein kinase kinase kinase 9 (Homo sapiens) (P80192 whole entry, looked up): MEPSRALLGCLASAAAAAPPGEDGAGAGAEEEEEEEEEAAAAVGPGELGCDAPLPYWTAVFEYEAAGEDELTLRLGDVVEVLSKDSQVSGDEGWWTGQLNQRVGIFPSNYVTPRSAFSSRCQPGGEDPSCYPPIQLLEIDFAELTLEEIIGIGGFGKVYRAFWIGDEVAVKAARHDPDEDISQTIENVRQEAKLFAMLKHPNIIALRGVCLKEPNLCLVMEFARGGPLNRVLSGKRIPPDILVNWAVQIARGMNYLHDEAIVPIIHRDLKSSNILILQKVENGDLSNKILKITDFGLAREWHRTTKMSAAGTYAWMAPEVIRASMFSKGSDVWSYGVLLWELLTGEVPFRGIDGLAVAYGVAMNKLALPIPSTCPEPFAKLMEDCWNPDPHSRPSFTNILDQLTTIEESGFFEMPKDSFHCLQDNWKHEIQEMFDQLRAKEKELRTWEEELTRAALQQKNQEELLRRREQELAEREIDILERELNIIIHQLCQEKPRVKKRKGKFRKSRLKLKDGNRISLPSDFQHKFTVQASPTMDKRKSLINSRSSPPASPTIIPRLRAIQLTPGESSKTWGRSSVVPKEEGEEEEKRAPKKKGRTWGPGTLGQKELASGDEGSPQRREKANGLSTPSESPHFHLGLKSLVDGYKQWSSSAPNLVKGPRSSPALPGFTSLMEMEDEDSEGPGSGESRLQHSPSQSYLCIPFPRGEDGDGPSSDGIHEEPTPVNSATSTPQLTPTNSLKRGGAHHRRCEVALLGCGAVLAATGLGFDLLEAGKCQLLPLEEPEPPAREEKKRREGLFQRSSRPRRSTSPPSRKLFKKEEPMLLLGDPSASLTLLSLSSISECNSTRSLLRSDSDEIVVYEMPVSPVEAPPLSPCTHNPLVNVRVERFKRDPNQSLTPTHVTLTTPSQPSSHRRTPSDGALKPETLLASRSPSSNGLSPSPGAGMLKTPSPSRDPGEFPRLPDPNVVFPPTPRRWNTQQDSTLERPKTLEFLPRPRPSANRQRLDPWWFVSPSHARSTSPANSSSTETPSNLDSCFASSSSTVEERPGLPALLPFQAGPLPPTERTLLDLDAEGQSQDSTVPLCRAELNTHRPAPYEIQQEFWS
Chain of Mitogen-activated protein kinase 14 (Q16539 whole entry, canonical isoform): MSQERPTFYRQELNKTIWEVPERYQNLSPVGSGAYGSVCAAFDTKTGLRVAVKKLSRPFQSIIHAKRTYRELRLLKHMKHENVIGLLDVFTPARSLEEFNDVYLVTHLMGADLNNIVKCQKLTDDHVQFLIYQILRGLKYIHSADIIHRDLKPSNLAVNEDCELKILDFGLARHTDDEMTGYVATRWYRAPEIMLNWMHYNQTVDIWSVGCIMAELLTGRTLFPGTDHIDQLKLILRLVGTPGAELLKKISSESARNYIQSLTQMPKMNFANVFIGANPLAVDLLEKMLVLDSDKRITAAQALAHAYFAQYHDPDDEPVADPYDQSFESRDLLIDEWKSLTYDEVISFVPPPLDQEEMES

Work on `CCN1CCN(Cc2ccc(NC(=O)c3ccc(C)c(Oc4ccnc5[nH]ccc45)c3)cc2C(F)(F)F)CC1` yielded an inhibition [1] of 78.2%, a percent of control [2] of 0.75% and an inhibition [3] of -0.3%. For the same molecule, the inhibition [4] was “inactive”, the inhibition [5] was “inactive” and the inhibition [6] was 13.2%. For the same molecule, the percent of control [7] was 3.9%, the inhibition [8] was 0% and the inhibition [9] was “inactive”.
`CCN1CCN(Cc2ccc(NC(=O)c3ccc(C)c(/C=C/c4cnc5[nH]ccc5c4OC)c3)cc2C(F)(F)F)CC1` showed an inhibition [10] of 52.4%, an inhibition [11] of 1.4% and an inhibition [12] of 0.9%. For the same molecule, the inhibition [13] was 21%, the residual activity [14] was 16% and the residual activity [15] was 4.7%. It also gave a residual activity [16] of 100%, a residual activity [17] of 1.4% and an inhibition [18] of -8.4%. It also gave a % of control [19] of 0.7%.
For `CNc1cc(Oc2cc(C(=O)Nc3cc(N4CCN(C)CC4)cc(C(F)(F)F)c3)ccc2C)ncn1`, the inhibition [20] was 13.4%, the inhibition [21] was 34.1% and the inhibition [22] was 8.7%. For the same molecule, the inhibition [23] was 21.6%.
